Screening data from PubChem.
Rows were chosen to be rich in hits. Some 1.8% of all compounds tested hit in one or more screens of this group.
UHRF1 binding: UHRF1 methylated DNA binding inhibitors, primary screen, counter-screen for MBD2 inhibitor project, biochemical, TR-FRET, human UHRF1, single concentration. E3 ubiquitin-protein ligase UHRF1 (Homo sapiens), Q96T88. UHRF1 binding to methylated oligo. inhibition, % at 4.4 µM. 0.75% of 370,000 active. AID 687016, 2013; in the data active = inhibition above about 21%;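 also: UHRF1 SRA domain binding a hemimethylated CpG hairpin DNA probe; 0% = median of test compound wells and 100% = reference inhibitor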
Target sequence (Q96T88 whole entry, looked up, the tested form may be a part): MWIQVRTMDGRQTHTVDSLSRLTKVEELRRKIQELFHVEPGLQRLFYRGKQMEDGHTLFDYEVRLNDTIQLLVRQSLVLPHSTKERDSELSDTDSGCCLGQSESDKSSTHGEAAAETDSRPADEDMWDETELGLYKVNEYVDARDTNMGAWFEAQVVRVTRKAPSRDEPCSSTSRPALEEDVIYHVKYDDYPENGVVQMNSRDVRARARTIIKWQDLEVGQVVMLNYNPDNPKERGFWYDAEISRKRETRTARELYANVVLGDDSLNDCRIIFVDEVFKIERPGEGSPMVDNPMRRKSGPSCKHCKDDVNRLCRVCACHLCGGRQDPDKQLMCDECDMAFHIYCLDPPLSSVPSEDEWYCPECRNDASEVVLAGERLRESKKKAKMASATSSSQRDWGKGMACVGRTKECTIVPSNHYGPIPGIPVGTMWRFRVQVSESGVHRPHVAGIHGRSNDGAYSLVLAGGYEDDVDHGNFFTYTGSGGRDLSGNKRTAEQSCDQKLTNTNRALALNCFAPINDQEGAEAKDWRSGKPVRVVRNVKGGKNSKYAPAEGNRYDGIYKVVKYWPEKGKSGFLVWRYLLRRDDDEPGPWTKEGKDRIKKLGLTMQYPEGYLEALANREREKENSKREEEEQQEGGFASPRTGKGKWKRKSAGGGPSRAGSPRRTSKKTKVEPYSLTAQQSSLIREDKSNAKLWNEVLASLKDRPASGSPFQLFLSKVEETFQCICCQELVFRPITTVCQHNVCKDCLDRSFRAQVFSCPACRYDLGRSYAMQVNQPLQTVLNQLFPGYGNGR
NSD2 inh: NSD2 histone methyltransferase inhibitors, primary screen, biochemical, AlphaScreen, single concentration, set 2; Histone-lysine N-methyltransferase NSD2 (Homo sapiens), O96028; NSD2 peptide methylation, 120 min; 0.54% of 310,000 active; inhibition, % at 12.5 µM; AID 743445, 2014; in the data active = inhibition above about 50%
CASP6 VEID inh: human caspase-6 inhibitors, primary screen, biochemical, VEID-R110 fluorescence, single point, set 2; 0.53% of 350,000 active; purified caspase-6, Z-VEID-R110 cleavage fluorescence; AID 686996, 2013; P55212; inhibition, % at 12.5 µM;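 active = mean inhibition across replicates at least about 35%, with every replicate also reaching that limit, limit read from the data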;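 also: 0% = median of neutral control wells and 100% = no fluorescence left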
TDP2 absorb: human TDP2 enzyme inhibitors, primary screen, biochemical, epi absorbance, recombinant enzyme; Tyrosyl-DNA phosphodiesterase 2 (Homo sapiens), O95551; 0.34% of 370,000 active; AID 720702, 2013; inhibition, % at 12.8 µM; T5PNP hydrolysis, p-nitrophenol absorbance 415 nm;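 active = inhibition above the mean of all tested compounds plus 3 SD, set per campaign, cut at about 25% in these data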;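 also: 0% = DMSO with enzyme and 100% = buffer with substrate but no TDP2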
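Assay system: Recombinant human TDP2 | Quantity: 120 nM TDP2 per well | Incubation: 2 h at 37 °C | Signal: Epi absorbance | Evaluation: Percent inhibition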
LEDGF integ inh: blockers of LEDGF/p75-dependent integrase strand transfer – biochemical, TR-FRET, high throughput, primary screen. TR-FRET IN-LEDGF/p75 DNA integration, Eu/Cy5. inhibition, % at 3.7 µM. HIV-1 integrase (with human LEDGF/p75). 0.64% of 370,000 active;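 active = inhibition above the screen-wide mean plus 3 SD, cut at about 13% in these data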;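 also: signal is the Cy5 over europium emission ratio at 671 and 618 nm; 0% = plate median of compound wells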
MBD2 DNA inh: inhibitors of MBD2 binding to methylated DNA, primary screen, biochemical, TR-FRET, DNA-binding domain, human. MBD2 binding to methylated oligonucleotide. 0.31% of 370,000 active. inhibition, % at 4.4 µM. Methyl-CpG-binding domain protein 2 (Homo sapiens), Q9UBB5. AID 686964, 2013; in the data active = inhibition above about 13%
An asterisk follows results filed as active; . = no result shown.

SMILES	UHRF1 binding	NSD2 inh	CASP6 VEID inh	TDP2 absorb	LEDGF integ inh	MBD2 DNA inh
CO[C@H]1CN(C)C(=O)c2cc(NC(=O)c3nc4ccccc4s3)ccc2OC[C@@H](C)N(Cc2cccnc2)C[C@@H]1C	.	.	-1.6	.	.	.
FC(F)(F)c1cccc(N2CCN(Cc3cccnc3)CC2)c1	-1.7	3.5	.	7.0	0.6	-0.3
O=C(c1cccc(F)c1)N1C[C@H]2[C@@H](c3ccccc31)[C@@H](CO)N2C(=O)C1CCCCC1	.	.	-0.1	.	.	.
O=C(NC1CC1)C1CCN(C(=O)c2ccc(Cl)cc2Cl)CC1	-1.6	1.2	-2.4	-5.0	-1.4	-5.5
CCCC#Cc1ccc2c(c1)O[C@@H](CN(C)Cc1ccc3c(c1)OCO3)[C@H](C)CN([C@@H](C)CO)S2(=O)=O	20.8*	.	-0.6	-9.4	-4.7	11.9
C[C@H]1CN([C@@H](C)CO)S(=O)(=O)c2ccc(C#CC3CC3)cc2O[C@@H]1CN(C)C(=O)c1ccccc1	.	.	-0.6	.	.	.
O=C1c2nc3cc(-c4ccco4)[nH]n3c(=O)c2CN1Cc1ccccc1	0.3	0.1	71.2*	-12.8	-0.7	-4.2
CN(C)C(=O)c1cc2c(c(-c3cccc(-c4ccc(F)cc4)c3)n1)[C@H](CCO)N([S@@](=O)C(C)(C)C)C2	.	.	4.6	.	.	.
CCOc1ccc(-n2nnc3c(=O)n(CC(=O)Nc4cc(C)on4)cnc32)cc1	0.1	-3.0	-2.8	-0.3	-1.1	0.7
COc1cc(-c2c(C(=O)c3ccccc3)[nH]c(N)c2C(N)=O)ccc1F	95.2*	.	1.3	-14.2	1.6	0.8
COc1cccc(NC(=S)Nc2cccc3ccccc23)c1	-5.7	1.9	-0.3	18.0	6.8	-0.9
CC1=NN(c2ccccc2)C(=O)/C1=C/C=C/c1ccccc1	-2.8	6.6	.	-2.8	-0.8	-0.2
CC1(C)C2CCC1(C)C(NC(=O)/C=C/c1ccccc1)C2 (stereo not drawn)	25.4*	-2.7	3.0	-4.3	-2.0	-5.4
CC(=O)Nc1cccc2cc(S(=O)(=O)O)ccc12	6.4	4.8	43.6*	1.0	-1.9	4.9
COc1cc(OC)cc(C(=O)NNC(=O)CNC(=O)c2cccs2)c1	0.2	-3.2	62.3*	-17.0	2.5	-7.6
CN(CC(=O)N1CCN(c2ccccc2)CC1)S(=O)(=O)c1cnc[nH]1	28.5*	-0.3	.	-2.7	2.3	-1.8
O=C(c1ccc(F)cc1)c1c[nH]c(C(=O)NCC2CCCO2)c1 (stereo not drawn)	.	4.4	.	.	.	.
CC(C)CCNCC(O)CON=C1c2ccccc2-c2ccccc21 (stereo not drawn)	24.7*	.	-2.4	-13.7	-9.8	-1.8
COc1ccc(NC(=O)N(C)C[C@H]2OCCCC[C@@H](C)Oc3ccc(NS(=O)(=O)c4cccs4)cc3C(=O)N([C@H](C)CO)C[C@@H]2C)cc1	.	.	-1.5	.	.	.
C[C@H](CO)N1C[C@H](C)[C@H](CN(C)S(=O)(=O)c2ccc(F)cc2)Oc2ccc(NC(=O)NC3CCCCC3)cc2CC1=O	.	.	0.4	.	.	.
O=C(O)c1ccc([N+](=O)[O-])c2c1C(=O)c1ccccc1C2=O	5.1	3.2	4.1	-7.3	-7.6	-0.8
CO[C@@H]1CN(C)C(=O)c2cc(NC(=O)Cc3ccccc3)ccc2OC[C@@H](C)N(C(C)=O)C[C@H]1C	.	.	-1.2	.	.	.
C/C(=N\Nc1ccc(Cl)c(C(=O)O)c1)c1ccc[nH]1	23.4*	.	1.3	-5.9	7.5	5.3
CCCNC(=O)N(C)C[C@H]1Oc2ncc(-c3ccc(C(=O)N(C)C)cc3)cc2C(=O)N([C@H](C)CO)C[C@@H]1C	.	.	10.7	.	.	.
Cc1noc(C)c1NC(=O)N(C)C[C@@H]1Oc2c(NS(C)(=O)=O)cccc2C(=O)N([C@H](C)CO)C[C@H]1C	.	.	-1.7	.	.	.
SMILES	UHRF1 binding	NSD2 inh	CASP6 VEID inh	TDP2 absorb	LEDGF integ inh	MBD2 DNA inh
CCOC(=O)Cn1cc(CN2C(C(=O)OC)CN(Cc3ccc(OC)cc3)CCS2(=O)=O)nn1 (stereo not drawn)	80.4*	.	.	8.3	1.9	5.7
O=C(O)CN1C(=O)/C(=C\c2cc(Br)ccc2OCc2ccccc2F)SC1=S	1.7	8.0	37.7*	6.6	-2.6	0.8
COc1cc(C(=O)OC2CCCCC2=O)cc(OC)c1C (stereo not drawn)	22.6*	15.5	.	-7.0	-4.4	7.1
CC(C)CNC(=O)c1cccc2c(-c3ccc(F)c(F)c3)coc12	-0.3	-1.4	54.7*	1.1	-3.8	0.3
CCOc1ccc(-n2nnc3c(=O)n(C/C=C/c4ccccc4)cnc32)cc1	22.7*	.	0.6	7.4	0.7	-1.0
CCc1ccc(NC(=S)Nc2cc(OC)c(NC(=O)C(C)C)cc2OC)cc1	-5.2	3.3	2.7	14.9	8.4	-8.9
CCOc1ccc(-c2n[nH]c(=S)n2Cc2ccccc2)cc1	1.6	0.4	37.2*	-6.4	-1.6	-2.5
CSc1ccccc1OCc1cc(C(=O)N2CCc3c(Cl)cccc3C2)no1	-1.0	-4.8	64.3*	16.8	-3.0	0.7
COCC#Cc1cnc2c(c1)C(=O)N([C@H](C)CO)C[C@H](C)[C@@H](CN(C)C(=O)NC1CCCC1)O2	.	.	-0.8	.	.	.
O=C(N/N=C/c1cn(Cc2cccc(F)c2)c2ccccc12)c1cc(O)cc(O)c1	65.9*	7.6	57.4*	6.8	39.2*	27.0*
O=C(Nc1cccc(Cl)c1N1CCOCC1)c1ccco1	6.4	-6.1	5.2	-22.6	-5.8	1.7
CC1=C(C(=O)N(C)C)CC(CC(=O)NCc2cccs2)C(=O)N1Cc1ccc(F)cc1 (stereo not drawn)	23.5*	.	.	10.1	-1.2	8.5
COCCN(C(=O)CN1CCc2ccccc21)c1c(N)n(Cc2ccccc2)c(=O)[nH]c1=O	41.2*	-1.3	5.4	-0.9	-1.9	-0.4
COc1ccc(CN(C)CCCn2cnc3c(SC)ncnc32)cc1OC	28.8*	.	10.4	8.7	-3.6	3.4
c1ccc(CCNc2nc(-c3cccnc3)cs2)cc1	49.2*	3.8	-2.3	-1.8	-0.6	-4.5
Cc1ccc(S(=O)(=O)N[C@@H]2CC[C@H](CCNS(=O)(=O)Cc3ccccc3)O[C@H]2CO)cc1	.	.	-0.5	.	.	.
Cc1c(C(=O)N2CCCC2)oc2c1-c1nn(CC(=O)NCCCOC(C)C)cc1CC2	-4.1	138.4*	9.3	10.6	2.6	1.7
C[C@H]1CN([C@@H](C)CO)C(=O)c2cc(C3=CCCCC3)cnc2O[C@H]1CN(C)C(=O)NC1CCCC1	.	.	6.7	.	.	.
O=C(NCc1ccco1)c1ccc(Br)c(S(=O)(=O)N2CCCCC2)c1	5.6	8.2	71.8*	-23.8	4.2	-4.6
Oc1cc(Nc2cccnc2)cc2cccnc12	-0.5	.	36.2*	-9.2	0.3	-6.4
